# High-throughput results deposited in PubChem by several laboratories.
# Rows were chosen to be rich in hits. Some 2.6% of all compounds tested hit in one or more screens of this group.
# SENP8 block-1 = blocks human SENP8 cleavage of Nedd8 substrate; Q96LD8; recombinant SENP8, Nedd8 substrate fluorescence; inhibition, % at 20 µM; 0.64% of 360,000 active; in the data active means inhibition mostly above about 40%, no sharp cut-off; inactive means mostly below about 27%
# Target sequence (Q96LD8 whole entry, looked up): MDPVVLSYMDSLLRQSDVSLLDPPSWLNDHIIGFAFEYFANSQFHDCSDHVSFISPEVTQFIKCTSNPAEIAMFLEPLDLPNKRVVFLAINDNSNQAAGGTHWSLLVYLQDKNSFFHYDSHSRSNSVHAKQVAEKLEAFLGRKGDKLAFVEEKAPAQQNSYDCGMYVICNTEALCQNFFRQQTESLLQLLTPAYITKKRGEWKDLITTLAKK
# SENP1 inh = blocks the human SENP1 SUMO protease catalytic domain | 0.21% of 360,000 active | recombinant SENP1 catalytic domain, CyPet-SUMO1-YPet FRET cleavage | AID 624204 | inhibition, % at 10 µM;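 active means inhibition at least 30% at 10 µM, raw YFP signal under a set limit, fluorescence ratio 0.5 to 1.5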;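 further: 0% = enzyme with DMSO and 100% = no enzyme wells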
#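 Material – human SENP1 catalytic domain · Input – SENP1 enzyme, 20 pM final · Compound dosing – single concentration of 10 µM compound, 0.5% DMSO final · Timing – enzyme reaction for 50 min at room temperature, dark · Measured by – FRET fluorescence in CFP and YFP emission channels · Control set – no-enzyme wells low, DMSO-plus-enzyme wells high control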
# SENP7 inh = blocks the human protease SENP7; Q9BQF6; recombinant SENP7, Z-RLRGG-aminoluciferin luminescence, 40 min; inhibition, % at 5 µM; 1.5% of 330,000 active; AID 434973;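 active means inhibition above about 50% at the single test dose, limit read from the data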;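 further: plate controls were DMSO with enzyme for no effect and no enzyme buffer wells for full effect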
# SENP8 block-2 = SENP8 protease inhibition. Q96LD8. purified SENP8, Z-RLRGG-aminoluciferin cleavage, luminescence. inhibition, % at 10 µM. 1.2% of 330,000 active. AID 2540; in the data active means inhibition above about 50%
# UCH37 inh = human UCH37 deubiquitinating enzyme inhibition; purified proteasome/UCH37, Ub-AMC cleavage fluorescence; inhibition, % (no concentration beside the values); 0.33% of 330,000 active; AID 588478;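 active means mean inhibition over replicate wells above about 20%, limit read from the data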;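 further: 0% = compound-free wells with enzyme and 100% = wells lacking proteasome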
#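 Material: human UCH37 enzyme supplied as purified proteasome complex / Amount: 0.15 nM proteasome as dispensed / Buffer or medium: pH 7.4 Tris-HCl (50 mM) with ovalbumin, ATP-MgCl2, DTT / Times: preincubation 30 min, reaction 25 min, room temperature / Technique: AMC fluorescence from Ub-AMC cleavage, excitation 355 nm, emission 460 nm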
# SENP6 block = SENP6 protease inhibition | Recombinant SENP6 catalytic domain, aminoluciferin luminescence | Q9GZR1 | inhibition, % at 10 µM | 1.8% of 330,000 active;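 active means inhibition above about 50% at the single tested dose, limit read from the data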;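 further: plate controls were DMSO wells with enzyme for no effect and DMSO wells lacking enzyme for full effect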
# Target sequence (Q9GZR1 628-1112 limits assumed): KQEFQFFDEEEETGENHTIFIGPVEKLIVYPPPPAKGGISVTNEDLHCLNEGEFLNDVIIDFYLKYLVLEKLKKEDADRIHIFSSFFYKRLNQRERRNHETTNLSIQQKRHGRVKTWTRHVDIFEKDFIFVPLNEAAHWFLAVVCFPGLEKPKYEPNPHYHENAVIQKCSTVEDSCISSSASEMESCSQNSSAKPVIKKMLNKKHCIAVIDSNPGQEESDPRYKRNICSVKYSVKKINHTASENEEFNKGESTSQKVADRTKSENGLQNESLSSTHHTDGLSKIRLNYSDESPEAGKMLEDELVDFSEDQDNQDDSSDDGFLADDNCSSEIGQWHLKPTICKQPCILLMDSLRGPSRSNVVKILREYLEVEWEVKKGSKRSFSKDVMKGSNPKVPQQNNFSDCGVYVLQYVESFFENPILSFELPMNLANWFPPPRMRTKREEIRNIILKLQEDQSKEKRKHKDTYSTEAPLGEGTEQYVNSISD
# SENP1 inh conf = confirmation of human SENP1 SUMO protease inhibitors. shares compounds with SENP1 inh. recombinant SENP1, CyPet-SUMO1-YPet FRET cleavage. inhibition, % at 10 µM. 34% of 520 active; in the data active means inhibition mostly above about 35%, no sharp cut-off; inactive means mostly below about 32%;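 further: 0% = enzyme with DMSO and 100% = no enzyme control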
# SENP1 kin conf = confirmation of human SENP1 SUMO protease inhibitors, kinetic; shares compounds with SENP1 inh; 26% of 520 active; recombinant SENP1, CyPet-SUMO1-YPet FRET kinetic cleavage; inhibition, % at 10 µM; in the data active means inhibition mostly above about 32%, no sharp cut-off; inactive means mostly below about 29%;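 further: 0% = DMSO with enzyme and 100% = no enzyme substrate only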
# An asterisk follows results filed as active; · = no result given.
SMILES,SENP8 block-1,SENP1 inh,SENP7 inh,SENP8 block-2,UCH37 inh,SENP6 block,SENP1 inh conf,SENP1 kin conf
Fc1ccc(Br)cc1C=Nn1cnnc1,·,·,·,·,-2,·,·,·
CCc1ccc2nc(SCC(=O)Nc3ccccc3N3CCOCC3)c(C#N)cc2c1,22,48*,9,-1,·,17,21,17
Cc1cc([N+](=O)[O-])ccc1NCc1cccc2ccccc12,17,-3,-6,7,5,-20,·,·
C[C@@H]1O[C@@H](OC[C@H]2O[C@@H](Oc3cc(O)c4c(=O)cc(-c5ccc(O)c(O)c5)oc4c3)[C@H](O)[C@@H](O)[C@@H]2O)[C@H](O)[C@H](O)[C@H]1O,29,43*,5,7,6,-5,57*,42*
CS(=O)(=O)c1ccc2nc(NC(=O)Cc3ccccc3)sc2c1,8,3,-12,-19,6,-14,·,·
CC(=NNc1ccc(Cl)c(C(=O)O)c1)c1ccc2c(c1)OCO2,·,·,·,·,4,·,·,·
Fc1cccc(C=NNc2nc3ccccc3[nH]2)c1,·,·,·,·,2,·,·,·
COc1ccc(Nc2nnc(SCc3cc(=O)n4ccsc4n3)s2)cc1,-13,31*,9,6,1,-7,37*,32
Cc1ccc2nc(SCC(=O)Nc3ccccc3N3CCOCC3)c(C#N)cc2c1,19,33*,4,6,0,12,-11,-12
CCCOC(=O)Nc1nc2ccccc2o1,10,30*,-5,-16,1,-16,2,3
Cc1cccc(-c2n[nH]c(=S)n2N=Cc2ccco2)c1,·,·,·,·,6,·,·,·
COc1cc(/C=N/n2c(SC)nnc(C(C)(C)C)c2=O)ccc1O,25,52*,2,-4,·,-22,12,8
Cc1cccc(N=Nc2c(C)nn(-c3ccccc3)c2N)c1C,28,-1,-6,5,3,5,·,·
CCn1c(C)nc2cc(C(=O)N/N=C/c3ccc(N4CCOCC4)cc3)ccc21,-368,35*,3,-2,·,13,28,26
Nc1nc(N=Nc2ccc(O)cc2)cc(=O)[nH]1,38,72*,·,·,·,·,65*,44*
Cc1ccc(C=NNC(=O)c2nnn(-c3nonc3N)c2C(C)C)s1,·,·,·,·,-22,·,·,·
CCC1CCCCN1CCCNS(=O)(=O)c1ccc2c(c1)oc(=O)n2C (stereo not drawn),10,31*,2,-1,2,-4,19,7
CC(=NNC(=O)c1ccc(O)cc1)c1ccc2c(c1)Nc1ccccc1S2,·,·,·,·,-1,·,·,·
COC(=O)c1ccc(N/N=C/c2cc([N+](=O)[O-])cc(OC)c2O)cc1,35,49*,17,29,·,34,5,-1
COc1ccc(C(=O)/C=C/Nc2c(C)n(C)n(-c3ccccc3)c2=O)cc1OC,-53,31*,4,5,4,8,-1,4
O=c1[nH]c2cc([N+](=O)[O-])ccc2c2cc(Br)ccc12,8,33*,·,·,·,·,25,14
Cc1cc(N2CCN(c3nc(-c4ccc([N+](=O)[O-])cc4)cs3)CC2)c2ccccc2n1,10,45*,0,10,7,2,15,14
CC(NS(=O)(=O)c1ccc2c(c1)oc(=O)n2C)c1ccccc1 (stereo not drawn),2,34*,3,2,3,-3,12,15
COCCNC(=O)c1cccc2c1C(=O)c1ccc(N3CCOCC3)cc1S2(=O)=O,21,73*,-18,-9,5,-7,58*,40*
COc1ccccc1-c1nnc(SC(C(=O)c2c[nH]c3ccccc23)c2ccccc2)n1C (stereo not drawn),13,3,3,-4,3,-23,·,·
SMILES,SENP8 block-1,SENP1 inh,SENP7 inh,SENP8 block-2,UCH37 inh,SENP6 block,SENP1 inh conf,SENP1 kin conf
CCCCNC(=O)C(=O)NN=Cc1cccc(Br)c1,·,·,·,·,2,·,·,·
Cc1ccccc1C[n+]1cccc2ccccc21,12,34*,1,-7,-1,-3,6,3
COc1cccc(N=Cc2ccc(O)cc2O)c1,14,36*,-3,-2,-1,-12,17,11
O=C(Nc1cc(F)cc(F)c1)c1ccc(NCCc2ccccc2)c([N+](=O)[O-])c1,17,38*,0,-11,2,-9,36*,36*
Cc1cc(Oc2ccc(=O)n(C)n2)nc(SCC(N)=O)n1,10,38*,-10,-4,3,-16,-2,-4
NC(=O)C1CCN(C(=O)CCn2c(=O)oc3ccccc32)CC1,0,33*,-1,-1,-4,-1,4,-4
COc1ccc(C=NNc2ncnc3scc(-c4ccccc4)c23)cc1OC,·,·,·,·,-7,·,·,·
CSc1ncc(CNc2cc([N+](=O)[O-])ccc2C)c(N)n1,23,37*,14,-10,0,-12,3,9
O=C(Nc1ccccc1)ON=C(c1ccccc1)c1ccccn1,·,·,·,·,5,·,·,·
CC(=NNC(=O)CN(c1ccccc1Br)S(C)(=O)=O)c1ccc2c(c1)OCCO2,·,·,·,·,1,·,·,·
COC(=O)c1ccc(-c2ccc(C=NN3C(=O)C4C5C=CC(C6CC56)C4C3=O)o2)cc1 (stereo not drawn),·,·,·,·,-2,·,·,·
CC1=C(C#N)C2(O)C(=O)c3ccccc3C2(O)N1 (stereo not drawn),18,2,5,0,-2,20,·,·
Cc1sc(Nc2ccc([N+](=O)[O-])cc2)nc1-c1c(C)n(C)n(-c2ccccc2)c1=O,23,38*,-3,-2,9,6,19,14
O=C(NC[C@@H]1CCCO1)c1cccc2c1C(=O)c1ccc(N3CCOCC3)cc1S2(=O)=O,4,76*,12,6,5,2,64*,41*
COc1ccc(-c2cc(=O)c3ccccc3[nH]2)cc1,-143,-4,-2,-4,-6,-20,·,·
CC(C)(C)C(=O)CSc1ncnc2c1cnn2-c1ccccc1,-36,-1,16,-16,0,-42,·,·
CCN(CC)S(=O)(=O)c1cccc(C(=O)NN=Cc2cccc(O)c2O)c1,·,·,·,·,2,·,·,·
COc1ccc(NC(=O)CC#N)cc1OC,8,53*,7,-3,4,-10,-4,1
Cc1ccc(CNC(=O)CC(C)S(=O)(=O)c2ccc3c(c2)NC(=O)CS3)o1 (stereo not drawn),13,36*,-8,-9,3,-4,18,24*
Cc1cccc(CSc2nc(N)c(C#N)c(-c3cccs3)c2C#N)c1,-71,-9,-2,2,-7,1,·,·
CC(=NNc1nc(N2CCOCC2)nc(N2CCOCC2)n1)c1ccc([N+](=O)[O-])cc1,·,·,·,·,10,·,·,·
CC(=O)c1ccc(Sc2ccccc2N)c([N+](=O)[O-])c1,-142,37*,3,-6,4,-32,15,7
CN=C1S/C(=C\c2ccc(Cl)cc2)C(=O)N1C,3,2,18,28,4,37,·,·
CCCc1[nH]n(-c2ccc([N+](=O)[O-])cc2)c(=O)c1C=NCCCn1ccnc1,17,1,-1,-5,7,2,·,·
CC1CCc2sc(C(=O)NN=Cc3ccc([N+](=O)[O-])cc3)cc2C1 (stereo not drawn),·,·,·,·,1,·,·,·
